Measured values taken from ChEMBL document CHEMBL4138219, “Pyrano[3,2-a]carbazole alkaloids as effective agents against ischemic stroke in vitro and in vivo” (Eur J Med Chem, 2018).
The source made the active and inactive calls. The calls are words filed in the database; no cut-off is given here.

Assays:
[1] = Antioxidant activity assessed as free radical scavenging activity at 25 mg/ml by ESR method; assay type: functional
In short: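 ESR spin-trapping was done at room temperature. 50 mmol/L TEMP and 25 mg/mL compound were mixed in DMSO and exposed to UVA light for 1 min before recording. Settings were 10 mW microwave power, 1 G field modulation and 150 G scan width.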

[2] = test system: Cortical neurone; assay: Neuroprotective activity against H2O2-induced damage in Sprague-Dawley rat primary cortical neurons assessed as cell viability at 10 uM after 24 hrs by MTT assay (reference value: 70 +/- 2.6%); assay type: functional; conditions: read-out: Activity
[3] = test system: Cortical neurone; assay: Neuroprotective activity against H2O2-induced damage in Sprague-Dawley rat primary cortical neurons assessed as cell viability at 50 uM after 24 hrs by MTT assay (reference value: 70 +/- 2.6%); assay type: functional; conditions: read-out: Activity
[4] = Plasma concentration in Sprague-Dawley rat at 40 mg/kg administered via oral gavage measured at 0.25 hrs by LC-MS/MS method; assay type: ADME, organism-based
In short: (§1)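 For the time-course, male SD rats (260–280 g) received a single 40 mg/kg oral gavage dose and were killed at 0.083, 0.25, 0.5, 1, 2, 4, 6, 8, 12 and 24 h (n = 3 each). Plasma and brain homogenate (three volumes of saline) were protein-precipitated, centrifuged, and analyzed by validated LC-MS/MS. Results are given as mean ± SD.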

[5] = test system: PC-12; assay: Cytoprotective activity against H2O2-induced damage in rat PC12 cells assessed as cell viability at 10 uM after 24 hrs by MTT assay (reference value: 70.1 +/- 3.7%); assay type: functional; conditions: PC-12, 24 h, read-out: Activity
[6] = Plasma concentration in Sprague-Dawley rat at 40 mg/kg administered via oral gavage measured at 4 hrs by LC-MS/MS method; assay type: ADME, organism-based; in short: as §1
[7] = Drug uptake in Sprague-Dawley rat brain at 40 mg/kg administered via oral gavage measured at 2 hrs by LC-MS/MS method; assay type: ADME, organism-based; conditions: read-out: Drug uptake; in short: as §1
[8] = Drug uptake in Sprague-Dawley rat brain at 40 mg/kg administered via oral gavage measured at 1 hr by LC-MS/MS method; assay type: ADME, organism-based; conditions: read-out: Drug uptake; in short: as §1
[9] = test system: Rattus norvegicus; assay: Reversal of middle cerebral artery occlusion and reperfusion-induced death in Sprague-Dawley rat assessed as survival rate at 20 mg/kg administered via oral gavage as qd for 7 days measured on day 7 post reperfusion (reference value: 50%); assay type: functional; conditions: 168 h
[10] = Drug uptake in Sprague-Dawley rat brain at 40 mg/kg administered via oral gavage measured at 0.5 hrs by LC-MS/MS method; assay type: ADME, organism-based; conditions: read-out: Drug uptake; in short: as §1
[11] = test system: PC-12; assay: Cytoprotective activity against oxygen-glucose deprivation/reoxygenation-induced damage in rat PC12 cells assessed as cell viability at 10 uM after 24 hrs by MTT assay (reference value: 70 +/- 5.1%); assay type: functional; conditions: PC-12, 24 h, read-out: Activity
[12] = Ratio of AUC (0 to t) in Sprague-Dawley rat brain to plasma at 40 mg/kg administered via oral gavage; assay type: ADME, organism-based; conditions: read-out: Ratio AUC
In short: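 Brain-to-plasma exposure ratio, taken as AUC(0-t) in brain tissue divided by AUC(0-t) in plasma. Male SD rats (260–280 g) received a single 40 mg/kg oral gavage dose and were sampled from 0.083 to 24 h (n = 3 per time point). Brain was homogenized in saline and quantified by LC-MS/MS.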

[13] = test system: Rattus norvegicus; assay: Increase in neurological function in Sprague-Dawley rat middle cerebral artery occlusion and reperfusion model assessed as decrease in forelimb falling number at 20 to 80 mg/kg administered via oral gavage as qd for 7 days measured on day 2 to 7 during compound dosing post reperfusion by grid test; assay type: functional, organism-based
In short: (§2)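 Male SD rats (260–280 g) underwent MCAO with reperfusion. They were randomized to model, 80 mg/kg 3-n-butylphthalide, or compound at 20, 40 or 80 mg/kg. Rats without neurological impairment after reperfusion were excluded. Neurological deficit was scored on days 1–7 by the Zea Longa test, and forelimb falls were counted in a grid test.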

[14] = AUC (0 to t) in Sprague-Dawley rat brain at 40 mg/kg administered via oral gavage by LC-MS/MS method; assay type: ADME, organism-based; conditions: in vivo
[15] = test system: Rattus norvegicus; assay: Anti-cerebral ischemia in Sprague-Dawley rat middle cerebral artery occlusion and reperfusion model assessed as decrease in brain infract volume at 20 to 40 mg/kg administered via oral gavage as qd for 7 days measured on day 7 post reperfusion by TTC staining-based assay; assay type: functional, organism-based
In short: (§3)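 Male Sprague-Dawley rats (260e280 g) randomised to MCAO/R, MCAO/R + NBP 80 mg/kg, or MCAO/R + compound at 20, 40 or 80 mg/kg. Rats without neurological impairment, or dead after reperfusion at 0 h, were excluded. On day 7, rats were transcardially perfused with PBS. Brains were cut into six 2-mm sections and stained with 1.5% TTC. Infarct = right pale area/left non-ischemic area, expressed as % of the MCAO/R group.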

[16] = Plasma concentration in Sprague-Dawley rat at 40 mg/kg administered via oral gavage measured at 8 hrs by LC-MS/MS method; assay type: ADME, organism-based; in short: as §1
[17] = Plasma concentration in Sprague-Dawley rat at 40 mg/kg administered via oral gavage measured at 1 hr by LC-MS/MS method; assay type: ADME, organism-based; in short: as §1
[18] = Plasma concentration in Sprague-Dawley rat at 40 mg/kg administered via oral gavage measured at 2 hrs by LC-MS/MS method; assay type: ADME, organism-based; in short: as §1
[19] = AUC (0 to t) in Sprague-Dawley rat plasma at 40 mg/kg administered via oral gavage by LC-MS/MS method; assay type: ADME, organism-based
[20] = test system: Rattus norvegicus; assay: Reversal of middle cerebral artery occlusion and reperfusion-induced death in Sprague-Dawley rat assessed as survival rate at 80 mg/kg administered via oral gavage as qd for 7 days measured on day 7 post reperfusion (reference value: 50%); assay type: functional
[21] = Cmax in Sprague-Dawley rat brain at 40 mg/kg administered via oral gavage by LC-MS/MS method; assay type: ADME, organism-based; parameters: dose 40 mg/kg, route oral
[22] = Plasma concentration in Sprague-Dawley rat at 40 mg/kg administered via oral gavage measured at 12 hrs by LC-MS/MS method; assay type: ADME, organism-based; in short: as §1
[23] = Plasma concentration in Sprague-Dawley rat at 40 mg/kg administered via oral gavage measured at 24 hrs by LC-MS/MS method; assay type: ADME, organism-based; in short: as §1
[24] = Tmax in Sprague-Dawley rat brain at 40 mg/kg administered via oral gavage by LC-MS/MS method; assay type: ADME, organism-based
[25] = Drug uptake in Sprague-Dawley rat brain at 40 mg/kg administered via oral gavage measured at 24 hrs by LC-MS/MS method; assay type: ADME, organism-based; conditions: read-out: Drug uptake; in short: as §1
[26] = Plasma concentration in Sprague-Dawley rat at 40 mg/kg administered via oral gavage measured at 6 hrs by LC-MS/MS method; assay type: ADME, organism-based; in short: as §1
[27] = Tmax in Sprague-Dawley rat plasma at 40 mg/kg administered via oral gavage by LC-MS/MS method; assay type: ADME, organism-based
[28] = Drug uptake in Sprague-Dawley rat brain at 40 mg/kg administered via oral gavage measured at 0.25 hrs by LC-MS/MS method; assay type: ADME, organism-based; conditions: in vivo, BLD = below limit of detection; in short: as §1
[29] = Drug uptake in Sprague-Dawley rat brain at 40 mg/kg administered via oral gavage measured at 6 hrs by LC-MS/MS method; assay type: ADME, organism-based; conditions: read-out: Drug uptake; in short: as §1
[30] = Drug uptake in Sprague-Dawley rat brain at 40 mg/kg administered via oral gavage measured at 12 hrs by LC-MS/MS method; assay type: ADME, organism-based; conditions: read-out: Drug uptake; in short: as §1
[31] = test system: Rattus norvegicus; assay: Increase in neurological function in Sprague-Dawley rat middle cerebral artery occlusion and reperfusion model assessed as decrease in behavior deficit at 20 to 80 mg/kg administered via oral gavage as qd for 7 days measured on day 7 post reperfusion by Zea Longa's test; assay type: functional, organism-based; in short: as §2
[32] = test system: Rattus norvegicus; assay: Reversal of middle cerebral artery occlusion and reperfusion-induced death in Sprague-Dawley rat assessed as survival rate at 40 mg/kg administered via oral gavage as qd for 7 days measured on day 7 post reperfusion (reference value: 50%); assay type: functional; conditions: 168 h
[33] = Plasma concentration in Sprague-Dawley rat at 40 mg/kg administered via oral gavage measured at 0.083 hrs by LC-MS/MS method; assay type: ADME, organism-based; conditions: in vivo, BLD = below limit of detection; in short: as §1
[34] = Drug uptake in Sprague-Dawley rat brain at 40 mg/kg administered via oral gavage measured at 4 hrs by LC-MS/MS method; assay type: ADME, organism-based; conditions: read-out: Drug uptake; in short: as §1
[35] = Cmax in Sprague-Dawley rat plasma at 40 mg/kg administered via oral gavage by LC-MS/MS method; assay type: ADME, organism-based; parameters: dose 40 mg/kg, route oral
[36] = test system: Rattus norvegicus; assay: Reversal of middle cerebral artery occlusion and reperfusion-induced decrease in body weight in Sprague-Dawley rat assessed as body weight at 20 mg/kg administered via oral gavage as qd for 7 days measured on day 7 post reperfusion (reference value: 82%); assay type: functional; parameters: scale not given: the % may be the effect or the level left
[37] = Plasma concentration in Sprague-Dawley rat at 40 mg/kg administered via oral gavage measured at 0.5 hrs by LC-MS/MS method; assay type: ADME, organism-based; in short: as §1
[38] = Drug uptake in Sprague-Dawley rat brain at 40 mg/kg administered via oral gavage measured at 0.083 hrs by LC-MS/MS method; assay type: ADME, organism-based; conditions: in vivo, BLD = below limit of detection; in short: as §1
[39] = Drug uptake in Sprague-Dawley rat brain at 40 mg/kg administered via oral gavage measured at 8 hrs by LC-MS/MS method; assay type: ADME, organism-based; conditions: read-out: Drug uptake; in short: as §1
[40] = test system: Cortical neurone; assay: Neuroprotective activity against H2O2-induced damage in Sprague-Dawley rat primary cortical neurons assessed as cell viability at 1 uM after 24 hrs by MTT assay (reference value: 70 +/- 2.6%); assay type: functional; conditions: read-out: Activity
[41] = test system: Rattus norvegicus; assay: Anti-cerebral ischemia in Sprague-Dawley rat middle cerebral artery occlusion and reperfusion model assessed as decrease in brain infract volume at 80 mg/kg administered via oral gavage as qd for 7 days measured on day 7 post reperfusion by TTC staining-based assay; assay type: functional, organism-based; in short: as §3
[42] = test system: Rattus norvegicus; assay: Increase in neurological function in Sprague-Dawley rat middle cerebral artery occlusion and reperfusion model assessed as decrease in behavior deficit at 80 mg/kg administered via oral gavage as qd for 7 days measured on day 7 post reperfusion by Zea Longa's test; assay type: functional, organism-based; in short: as §2
[43] = test system: Rattus norvegicus; assay: Reversal of middle cerebral artery occlusion and reperfusion-induced decrease in body weight in Sprague-Dawley rat assessed as body weight at 80 mg/kg administered via oral gavage as qd for 7 days measured on day 7 post reperfusion (reference value: 82%); assay type: functional; parameters: scale not given: the % may be the effect or the level left

Compound: CC1=NN(c2ccccc2)C(=O)C1 [EDARAVONE]
- Activity [1]: Active
- viability at 10 µM [2]: 85.2%
- viability at 50 µM [3]: 86.7%

Compound: Cc1cc2c([nH]c3ccc(C(C)(C)C)cc32)c2c1OC(C)(C)C=C2
- concentration at 0.25 h [4]: 264 ng/mL
- viability at 10 µM [5]: 96.8%
- concentration at 4 h [6]: 1110 ng/mL
- Activity [1]: Active
- concentration at 2 h [7]: 1160 ng/g
- concentration at 1 h [8]: 129 ng/g
- survival at 20 mg/kg [9]: 81.3%
- concentration at 0.5 h [10]: 38.5 ng/g
- viability at 10 µM [11]: 96.1%
- Kp [12]: 4.3
- Activity [13]: Active
- AUCt [14]: 80618 ng·h/g
- Activity [15]: Active
- concentration at 8 h [16]: 1140 ng/mL
- concentration at 1 h [17]: 324 ng/mL
- concentration at 2 h [18]: 871 ng/mL
- AUC(0-t) [19]: 18800 ng·h/mL
- Activity [20]: inactive
- Cmax [21]: 5890 ng/g
- concentration at 12 h [22]: 1040 ng/mL
- concentration at 24 h [23]: 19.6 ng/mL
- Tmax [24]: 8 h
- concentration at 24 h [25]: 472 ng/g
- concentration at 6 h [26]: 1510 ng/mL
- Tmax [27]: 6 h
- viability at 10 µM [2]: 119%
- Drug uptake [28]: Bld
- concentration at 6 h [29]: 4720 ng/g
- concentration at 12 h [30]: 5330 ng/g
- Activity [31]: Active
- survival at 40 mg/kg [32]: 62.5%
- Cp [33]: Bld
- concentration at 4 h [34]: 3080 ng/g
- Cmax [35]: 1510 ng/mL
- Activity [36]: 94.7%
- concentration at 0.5 h [37]: 157 ng/mL
- Drug uptake [38]: Bld
- concentration at 8 h [39]: 5890 ng/g
- viability at 1 µM [40]: 97.6%

Compound: COc1ccc2[nH]c3c4c(c(C=O)cc3c2c1)OC(C)(C)C=C4 [CLAULANSINE F]
- viability at 10 µM [5]: 87.7%
- viability at 10 µM [11]: 93.1%

Compound: CCCCC1OC(=O)c2ccccc21 (stereo not drawn) [RAC-3-N-BUTYLPHTHALIDE]
- Activity [41]: Active
- Activity [42]: Active
- survival at 80 mg/kg ([20]; 168 h): 68.8%
- Activity [43]: 87.6%

Compound: COc1ccc2c(c1)c1cc(C=O)c3c(c1n2C)C=CC(C)(C)O3
- viability at 10 µM [5]: 93.8%
- viability at 10 µM [11]: 94.4%
